Laboratory results reported in ChEMBL document CHEMBL3414479, “Structure-based lead optimization and biological evaluation of BAX direct activators as novel potential anticancer agents” (J Med Chem, 2015).
Activity calls are given as the source filed them. The rule behind the calls is not given here.

Key:
MEF [1] = assay: Induction of apoptosis in Bak-deficient MEF assessed as appearance of fragmented nuclei and cell membrane blebbing at 15 uM after 24 hrs by DAPI staining; format: functional, cell-based; conditions: Mus musculus
Procedure, shortened: (§1)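 MEF wild-type or knockout clones (Bcl2, Bad, Bid, Bak, Bax, Bax/Bak) treated 24 h with compound (15 µM for single-concentration data) or 0.1% DMSO vehicle; apoptosis scored by fragmented nuclei and membrane blebbing. EC50 values are means of three experiments with s.d.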

MEF [2] = assay: Induction of apoptosis in Bid-deficient MEF assessed as appearance of fragmented nuclei and cell membrane blebbing at 15 uM after 24 hrs by DAPI staining; format: functional, cell-based; conditions: Mus musculus; procedure, shortened: as §1
MEF [3] = assay: Induction of apoptosis in MEF assessed as appearance of fragmented nuclei and cell membrane blebbing at 15 uM after 24 hrs by DAPI staining; format: functional, cell-based; conditions: Mus musculus; procedure, shortened: as §1
[4] = biological target: Apoptosis regulator Bcl-2 (Homo sapiens, UniProt P10415); assay: Displacement of FITC-BIM from recombinant human Bcl-2 expressed in Escherichia coli after 30 mins by fluorescence polarization assay
Procedure, shortened: (§2)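 Fluorescence polarization competition: serial compound dilutions in 20 mM Hepes-KOH pH 7.4, 150 mM NaCl with 50 nM FITC-BIM; after 5 min, E. coli-expressed recombinant protein added at 1 µM; polarization read after 30 min incubation. Triplicates; Ki from nonlinear regression of competitive binding curves.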

MEF [5] = assay: Induction of apoptosis in Bcl2-deficient MEF assessed as appearance of fragmented nuclei and cell membrane blebbing at 15 uM after 24 hrs by DAPI staining; format: functional, cell-based; conditions: Mus musculus; procedure, shortened: as §1
MEF [6] = assay: Induction of apoptosis in Bax/Bak-deficient MEF assessed as appearance of fragmented nuclei and cell membrane blebbing at 15 uM after 24 hrs by DAPI staining; format: functional, cell-based; conditions: Mus musculus; procedure, shortened: as §1
MEF [7] = assay: Induction of apoptosis in Bad-deficient MEF assessed as appearance of fragmented nuclei and cell membrane blebbing at 15 uM after 24 hrs by DAPI staining; format: functional, cell-based; conditions: Mus musculus; procedure, shortened: as §1
Bcl-2-like protein 1 = Bcl-2-like protein 1 (Homo sapiens, UniProt Q07817); assay: Displacement of FITC-BIM from recombinant human Bcl-XL expressed in Escherichia coli after 30 mins by fluorescence polarization assay; procedure, shortened: as §2
MEF [8] = assay: Induction of apoptosis in Bax-deficient MEF assessed as appearance of fragmented nuclei and cell membrane blebbing at 15 uM after 24 hrs by DAPI staining; format: functional, cell-based; conditions: Mus musculus; procedure, shortened: as §1
[9] = test system: Lewis lung carcinoma cell line; assay: Antitumor activity against mouse LLC cells allografted in BD2F mouse assessed as tumor growth inhibition at 1.25 mg/kg, ip administered every other day for 5 treatments relative to control; format: functional; conditions: route intraperitoneal, read-out: TGI
Mus musculus [10] = assay: Toxicity in C57BL/6J mouse allografted with mouse LLC1 cells assessed as change in body weight at 1 mg/kg, ip qd administered from day 14 to 17 post tumor implantation measured during compound dosing; format: organism-based; set-up: dose 1 mg/kg, route intraperitoneal; conditions: in vivo
[11] = test system: Lewis lung carcinoma cell line; assay: (§3) Antitumor activity against mouse LLC1 cells allografted in C57BL/6J mouse assessed as reduction of tumor lesions at 1 mg/kg, ip qd administered from day 14 to 17 post tumor implantation measured on day 17 by hematoxylin and eosin staining-based microscopic analysis; format: functional, organism-based; set-up: dose 1 mg/kg
Procedure, shortened: (§4)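 LLC1 cells injected via tail vein on day 0; from day 14 to day 17 mice given intraperitoneal injection once daily at 1 mg/kg, vehicle 1% DMSO; euthanized day 17. Lungs inspected visually, and H&E-stained lung sections scored as tumor burden to lung area ratio versus vehicle controls.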

[12] = test system: Lewis lung carcinoma cell line; assay: as §3, with “decrease in ratio” for “reduction”, “burden to lung area” for “lesions”, “analysis relative to control” for “analysis”; format: functional; set-up: scale not given: the % may be the effect or the level left; conditions: route intraperitoneal; procedure, shortened: as §4
MEF [13] = assay: Induction of apoptosis in Bax-deficient MEF assessed as appearance of fragmented nuclei and cell membrane blebbing after 24 hrs by DAPI staining; format: functional, cell-based; conditions: Mus musculus; procedure, shortened: as §1
MEF [14] = assay: Induction of apoptosis in Bak-deficient MEF assessed as appearance of fragmented nuclei and cell membrane blebbing after 24 hrs by DAPI staining; format: functional, cell-based; conditions: Mus musculus; procedure, shortened: as §1
MEF [15] = assay: Induction of apoptosis in Bcl2-deficient MEF assessed as appearance of fragmented nuclei and cell membrane blebbing after 24 hrs by DAPI staining; format: functional, cell-based; conditions: Mus musculus; procedure, shortened: as §1
MEF [16] = assay: Induction of apoptosis in Bid-deficient MEF assessed as appearance of fragmented nuclei and cell membrane blebbing after 24 hrs by DAPI staining; format: functional, cell-based; conditions: Mus musculus; procedure, shortened: as §1
Mus musculus [17] = assay: Toxicity in C57BL/6J mouse allografted with mouse LLC1 cells assessed as mortality at 1 mg/kg, ip qd administered from day 14 to 17 post tumor implantation measured during compound dosing; format: organism-based; set-up: dose 1 mg/kg, route intraperitoneal; conditions: in vivo
Mus musculus [18] = organism: Mus musculus; assay: Toxicity in C57BL/6J mouse assessed as effect on lung; format: organism-based; conditions: in vivo
[19] = Cytotoxicity against C57BL/6J mouse primary splenocytes assessed as effect on apoptosis rate at 10 uM after 72 hrs by DAPI staining; format: cell-based; conditions: splenocyte
Procedure, shortened: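 Primary splenocytes exposed 72 hours to 10 µM; apoptosis rate determined by counting apoptotic nuclei; mean with s.d. reported.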

MEF [20] = assay: Induction of apoptosis in MEF assessed as appearance of cell membrane blebbing at 15 uM after 24 hrs by DAPI staining in presence of caspase inhibitor Ac-DEVD-CHO; format: functional, cell-based; conditions: Mus musculus
Procedure, shortened: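 MEF cells treated 24 h at 15 µM in presence of caspase inhibitor Ac-DEVD-CHO (10 µM); cell membrane blebbing assessed by microscopy.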

MEF [21] = assay: Induction of apoptosis in Bad-deficient MEF assessed as appearance of fragmented nuclei and cell membrane blebbing after 24 hrs by DAPI staining; format: functional, cell-based; conditions: Mus musculus; procedure, shortened: as §1
Mus musculus [22] = assay: Toxicity in C57BL/6J mouse allografted with mouse LLC1 cells assessed as evidence of behavioral side effect at 1 mg/kg, ip qd administered from day 14 to 17 post tumor implantation measured during compound dosing; format: organism-based; set-up: dose 1 mg/kg, route intraperitoneal; conditions: in vivo
Mus musculus [23] = assay: In vivo activation of Bax in mouse LLC1 cells allografted in C57BL/6J mouse at 1 mg/kg, ip qd administered from day 14 to 17 post tumor implantation measured on day 17 by immunoprecipitation assay; format: functional, organism-based; set-up: dose 1 mg/kg
Procedure, shortened: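 Mice carrying tail-vein-injected LLC1 lung tumors received 1 mg/kg intraperitoneally once daily days 14–17 (vehicle 1% DMSO); on day 17 lung lysates were immunoprecipitated with conformation-specific anti-BAX 6A7 antibody to detect activated BAX.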

Mus musculus [24] = assay: Toxicity in C57BL/6J mouse allografted with mouse LLC1 cells assessed as evidence of gross toxicity at 1 mg/kg, ip qd administered from day 14 to 17 post tumor implantation measured during compound dosing; format: organism-based; set-up: dose 1 mg/kg, route intraperitoneal; conditions: in vivo
Mus musculus [25] = organism: Mus musculus; assay: Toxicity in C57BL/6J mouse assessed as effect on heart; format: organism-based; conditions: in vivo
MEF [26] = assay: Induction of apoptosis in wild-type MEF assessed as appearance of fragmented nuclei and cell membrane blebbing after 24 hrs by DAPI staining; format: functional, cell-based; conditions: Mus musculus; procedure, shortened: as §1
Mus musculus [27] = organism: Mus musculus; assay: Toxicity in C57BL/6J mouse assessed as effect on femoral muscle; format: organism-based, Muscle tissue; conditions: in vivo
MEF [28] = assay: Induction of apoptosis in Bax/Bak-deficient MEF assessed as appearance of fragmented nuclei and cell membrane blebbing after 24 hrs by DAPI staining; format: functional, cell-based; conditions: Mus musculus; procedure, shortened: as §1
[29] = test system: Lewis lung carcinoma cell line; assay: Antitumor activity against mouse LLC cells allografted in C57BL/6 mouse assessed as tumor growth inhibition at 60 mg/kg, ip administerd for 14 days measured on day 15 relative to control; conditions: read-out: TGI

Sequence of Apoptosis regulator Bcl-2 (P10415 whole entry): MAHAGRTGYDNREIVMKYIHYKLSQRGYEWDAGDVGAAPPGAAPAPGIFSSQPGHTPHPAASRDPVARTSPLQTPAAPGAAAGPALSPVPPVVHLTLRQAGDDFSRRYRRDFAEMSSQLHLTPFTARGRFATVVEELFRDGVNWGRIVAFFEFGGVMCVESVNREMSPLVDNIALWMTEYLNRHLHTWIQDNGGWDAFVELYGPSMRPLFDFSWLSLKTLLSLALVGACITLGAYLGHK
Sequence of Bcl-2-like protein 1 (Q07817 whole entry, the tested form may be a part): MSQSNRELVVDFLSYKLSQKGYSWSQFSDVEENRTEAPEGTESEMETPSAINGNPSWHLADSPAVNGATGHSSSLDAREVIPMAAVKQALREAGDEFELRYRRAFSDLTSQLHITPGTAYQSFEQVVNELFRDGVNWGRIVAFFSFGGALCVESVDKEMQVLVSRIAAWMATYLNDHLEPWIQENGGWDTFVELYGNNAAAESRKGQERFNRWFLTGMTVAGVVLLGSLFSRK

| Compound | Activity (MEF [1]) | Activity (MEF [2]) | Activity (MEF [3]) | Ki [4] [µM] | Activity (MEF [5]) | Activity (MEF [6]) | Activity (MEF [7]) | Ki (Bcl-2-like protein 1) [µM] | Activity (MEF [8]) | also measured |
| --- | --- | --- | --- | --- | --- | --- | --- | --- | --- | --- |
| CCOc1ccccc1N/N=C1\C(=O)N(c2cc(O)cc(-c3ccncc3)c2)N=C1C | Active | Active | Active | > 100 | Active | inactive | Active | 30.9 | inactive | – |
| COc1cccc2c1C(=O)c1c(O)c3c(c(O)c1C2=O)C[C@@](O)(C(=O)CO)C[C@@H]3O[C@H]1C[C@H](N)[C@H](O)[C@H](C)O1 [DOXORUBICIN] | – | – | – | – | – | – | – | – | – | inhibition in vivo at 1.25 mg/kg [9]: 40% |
| CC1=NN(c2nc(-c3ccccc3)cs2)C(=O)/C1=C/c1ccc(-c2ccccc2)cc1 | Active | Active | Active | 1.6 | Active | inactive | Active | 3.1 | Active | – |
| CCOc1ccccc1N/N=C1\C(=O)N(c2cccc(-c3ccc(N(C)C)cc3)c2)N=C1C | Active | Active | Active | 4.2 | Active | inactive | Active | > 100 | Active | – |
| CCOc1ccccc1N/N=C1\C(=O)N(c2cc(O)cc(-c3ccc(N(C)C)cc3)c2)N=C1C | – | – | – | 12 | – | – | – | > 100 | – | Activity (Mus musculus [10]): Non-toxic; Activity [11]: Active; Activity [12]: 50%; EC50 (MEF [13]): > 50 µM; EC50 (MEF [14]): 1.3 µM; EC50 (MEF [15]): 0.6 µM; EC50 (MEF [16]): 0.7 µM; Activity (Mus musculus [17]): Non-toxic; Activity (Mus musculus [18]): Non-toxic; Activity [19]: Non-toxic; Activity (MEF [20]): inactive; EC50 (MEF [21]): 0.8 µM; Activity (Mus musculus [22]): Non-toxic; Activity (Mus musculus [23]): Active; Activity (Mus musculus [24]): Non-toxic; Activity (Mus musculus [25]): Non-toxic; EC50 (MEF [26]): 1.1 µM; Activity (Mus musculus [27]): Non-toxic; EC50 (MEF [28]): > 50 µM |
| CCOc1ccccc1N/N=C1\C(=O)N(c2cc(O)cc(-c3cccc(N)c3)c2)N=C1C | Active | Active | Active | > 100 | Active | inactive | Active | > 100 | Active | – |
| CC1=NN(c2nc(-c3ccccc3)cs2)C(=O)/C1=C/c1ccc2ccccc2c1 | Active | Active | Active | 2 | Active | inactive | Active | 3.4 | Active | – |
| CCOc1ccccc1N/N=C1\C(=O)N(c2cc(O)cc(-c3ccccc3)c2)N=C1C | Active | Active | Active | > 100 | Active | inactive | Active | > 100 | inactive | – |
| CC1=NN(c2nc(-c3ccccc3)cs2)C(=O)/C1=C/C(c1ccccc1)c1ccccc1 | Active | Active | Active | 1.6 | Active | inactive | Active | > 100 | Active | – |
| CC1=NN(c2nc(-c3ccccc3)cs2)C(=O)/C1=C/c1ncc[nH]1 | Active | Active | Active | 2 | Active | inactive | Active | 6.8 | Active | – |
| CC1=NN(c2cc(O)cc(-c3ccc(N(C)C)cc3)c2)C(=O)/C1=N\Nc1ccc2ccccc2c1 | Active | Active | Active | 33.9 | Active | inactive | Active | 3.4 | inactive | – |
| CC1=NN(c2nc(-c3ccccc3)cs2)C(=O)/C1=C/c1ccccc1 | Active | Active | Active | 1.9 | Active | inactive | Active | 2.4 | Active | – |
| CCOc1ccccc1N/N=C1/C(=O)N(c2nc(-c3ccccc3)cs2)N=C1C | – | – | – | 3 | – | – | – | > 100 | – | EC50 (MEF [13]): > 50 µM; EC50 (MEF [14]): 6 µM; EC50 (MEF [15]): 3.2 µM; EC50 (MEF [16]): 4 µM; EC50 (MEF [21]): 3.5 µM; EC50 (MEF [26]): 7.7 µM; EC50 (MEF [28]): > 50 µM |
| O=P1(N(CCCl)CCCl)NCCCO1 (stereo not drawn) [CYCLOPHOSPHAMIDE ANHYDROUS] | – | – | – | – | – | – | – | – | – | inhibition in vivo at 60 mg/kg [29]: 40% |
| CCOc1ccccc1CC(=O)C1C(=O)N(c2nc(-c3ccccc3)cs2)N=C1C (stereo not drawn) | – | – | inactive | > 100 | – | inactive | – | > 100 | – | – |
| CCOc1ccccc1N/N=C1\C(=O)N(c2cc(O)cc(-c3ccc(C(C)C)cc3)c2)N=C1C | Active | Active | Active | 1.9 | Active | inactive | Active | 15.5 | Active | – |
| CCOc1ccccc1C(=O)C(=O)C1C(=O)N(c2nc(-c3ccccc3)cs2)N=C1C (stereo not drawn) | – | – | inactive | > 100 | – | inactive | – | > 100 | – | – |
| CCOc1ccccc1N/N=C1\C(=O)N(c2cc(O)cc(-c3cccs3)c2)N=C1C | – | – | inactive | > 100 | – | inactive | – | > 100 | – | – |
